# Reference: ChEMBL document CHEMBL1152233, “The identification of pyrazolo[1,5-a]pyridines as potent p38 kinase inhibitors” (Bioorg Med Chem Lett, 2008)
# What was measured:
# [1] = molecular target: Mitogen-activated protein kinase 14 (Homo sapiens, UniProt Q16539); assay: Inhibition of GST-fused p38alpha expressed in Escherichia coli
# How it was run: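 GST-tagged p38 and MEK6 at the N-terminus, purified from E. coli. Reaction ran 60 min at rt, was EDTA-quenched, and was read with streptavidin SPA beads. IC50 was fitted from % inhibition against ±EDTA controls. Values are means of >2 experiments.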
# [2] = Metabolic stability in rat liver S9 microsomal fraction assessed as parent compound turnover after 30 mins; assay type: ADME, subcellular; settings: read-out: Stability
# How it was run: (§1)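 Test compound was incubated with liver S9 fraction (5 mg protein/mL) for 30 min. Read-out is % turnover of parent compound. Values are means of ≥2 incubations.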
# [3] = Metabolic stability in dog liver S9 microsomal fraction assessed as parent compound turnover after 30 mins; assay type: ADME, subcellular, Canis lupus familiaris; settings: read-out: Stability; how it was run: as §1
# [4] = Clearance in Lewis rat at 1 mg/kg, iv; assay type: ADME, organism-based; parameters: dose 1 mg/kg, route intravenous; settings: in vivo
# [5] = Volume of distribution at steady state in Lewis rat at 1 mg/kg, iv; assay type: ADME, organism-based; parameters: dose 1 mg/kg, route intravenous; settings: in vivo, read-out: Vdss
# [6] = Half life in Lewis rat at 1 mg/kg, iv; assay type: ADME, organism-based; parameters: dose 1 mg/kg, route intravenous; settings: in vivo
# [7] = AUC in Lewis rat at 1 mg/kg, iv; assay type: ADME, organism-based; parameters: dose 1 mg/kg, route intravenous; settings: plasma
# [8] = Bioavailability in Lewis rat at 1 mg/kg, iv; assay type: ADME, organism-based; settings: in vivo
# [9] = Clearance in Beagle dog at 1 mg/kg, iv; assay type: ADME, organism-based, Canis lupus familiaris; parameters: dose 1 mg/kg, route intravenous; settings: in vivo
# [10] = Volume of distribution at steady state in Beagle dog at 1 mg/kg, iv; assay type: ADME, organism-based, Canis lupus familiaris; parameters: dose 1 mg/kg, route intravenous; settings: in vivo, read-out: Vdss
# [11] = Half life in Beagle dog at 1 mg/kg, iv; assay type: ADME, organism-based, Canis lupus familiaris; parameters: dose 1 mg/kg, route intravenous; settings: in vivo
# [12] = AUC in Beagle dog at 1 mg/kg, iv; assay type: ADME, organism-based, Canis lupus familiaris; parameters: dose 1 mg/kg, route intravenous; settings: plasma
# [13] = Bioavailability in Beagle dog at 1 mg/kg, iv; assay type: ADME, organism-based, Canis lupus familiaris; settings: in vivo
# Mus musculus = assay: Inhibition of LPS-induced TNF production in mouse at 30 mg/kg, po; assay type: functional
# PBMC = assay: Inhibition of LPS-induced TNF release in human PBMC; assay type: functional, cell-based
# [14] = Clearance in Lewis rat at 5 mg/kg, iv; assay type: ADME, organism-based; parameters: dose 5 mg/kg, route intravenous; settings: in vivo
# [15] = Volume of distribution at steady state in Lewis rat at 5 mg/kg, iv; assay type: ADME, organism-based; parameters: dose 5 mg/kg, route intravenous; settings: in vivo, read-out: Vdss
# [16] = Half life in Lewis rat at 5 mg/kg, iv; assay type: ADME, organism-based; parameters: dose 5 mg/kg, route intravenous; settings: in vivo
# [17] = AUC in Lewis rat at 5 mg/kg, iv; assay type: ADME, organism-based; parameters: dose 5 mg/kg, route intravenous; settings: plasma
# [18] = Bioavailability in Lewis rat at 5 mg/kg, iv; assay type: ADME, organism-based; settings: in vivo
# [19] = molecular target: Glycogen synthase kinase-3 beta (Homo sapiens, UniProt P49841); assay: Inhibition of GSK3-beta
# [20] = molecular target: RAC-gamma serine/threonine-protein kinase (Homo sapiens, UniProt Q9Y243); assay: Inhibition of AKT3
# [21] = molecular target: Cyclin-dependent kinase 2 (Homo sapiens, UniProt P24941); assay: Inhibition of CDK2/CyclinA
# [22] = molecular target: Macrophage colony-stimulating factor 1 receptor (Homo sapiens, UniProt P07333); assay: Inhibition of C-FMS
# [23] = molecular target: Receptor tyrosine-protein kinase erbB-2 (Homo sapiens, UniProt P04626); assay: Inhibition of ERBB2
# Receptor tyrosine-protein kinase erbB-2, sequence (P04626 whole entry): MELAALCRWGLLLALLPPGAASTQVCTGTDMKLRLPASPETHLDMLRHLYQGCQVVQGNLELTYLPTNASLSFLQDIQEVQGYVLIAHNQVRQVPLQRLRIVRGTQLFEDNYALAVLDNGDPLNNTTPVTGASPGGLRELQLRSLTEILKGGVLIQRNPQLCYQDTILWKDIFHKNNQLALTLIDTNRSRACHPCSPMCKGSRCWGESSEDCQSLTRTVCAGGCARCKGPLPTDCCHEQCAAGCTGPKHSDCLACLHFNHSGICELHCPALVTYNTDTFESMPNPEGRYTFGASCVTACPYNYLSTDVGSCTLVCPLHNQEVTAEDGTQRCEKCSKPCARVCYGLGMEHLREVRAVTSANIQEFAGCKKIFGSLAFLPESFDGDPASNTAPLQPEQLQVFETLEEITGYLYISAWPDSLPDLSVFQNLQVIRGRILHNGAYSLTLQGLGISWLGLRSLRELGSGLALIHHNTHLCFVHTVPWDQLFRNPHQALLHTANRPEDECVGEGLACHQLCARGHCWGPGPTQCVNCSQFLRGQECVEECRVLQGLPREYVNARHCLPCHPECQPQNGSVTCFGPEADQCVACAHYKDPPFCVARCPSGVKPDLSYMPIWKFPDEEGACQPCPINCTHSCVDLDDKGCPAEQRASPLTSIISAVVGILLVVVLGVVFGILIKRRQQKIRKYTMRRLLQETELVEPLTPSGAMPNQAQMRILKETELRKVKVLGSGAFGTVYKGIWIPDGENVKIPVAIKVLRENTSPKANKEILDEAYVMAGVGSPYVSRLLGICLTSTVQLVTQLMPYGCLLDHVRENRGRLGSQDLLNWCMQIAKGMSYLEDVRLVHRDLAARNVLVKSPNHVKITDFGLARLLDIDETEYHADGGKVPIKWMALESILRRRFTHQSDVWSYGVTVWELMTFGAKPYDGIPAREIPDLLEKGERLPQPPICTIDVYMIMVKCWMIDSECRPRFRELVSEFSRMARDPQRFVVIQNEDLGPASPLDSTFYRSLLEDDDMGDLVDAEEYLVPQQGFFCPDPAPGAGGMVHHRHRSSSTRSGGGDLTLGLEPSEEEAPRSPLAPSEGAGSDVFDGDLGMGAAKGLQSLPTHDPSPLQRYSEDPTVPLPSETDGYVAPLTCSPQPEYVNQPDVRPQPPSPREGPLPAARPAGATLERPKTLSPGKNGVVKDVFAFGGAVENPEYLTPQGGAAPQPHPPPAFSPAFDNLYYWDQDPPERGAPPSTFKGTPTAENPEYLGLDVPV
# [24] = molecular target: Receptor tyrosine-protein kinase erbB-4 (Homo sapiens, UniProt Q15303); assay: Inhibition of ERBB4
# Receptor tyrosine-protein kinase erbB-4, sequence (Q15303 whole entry): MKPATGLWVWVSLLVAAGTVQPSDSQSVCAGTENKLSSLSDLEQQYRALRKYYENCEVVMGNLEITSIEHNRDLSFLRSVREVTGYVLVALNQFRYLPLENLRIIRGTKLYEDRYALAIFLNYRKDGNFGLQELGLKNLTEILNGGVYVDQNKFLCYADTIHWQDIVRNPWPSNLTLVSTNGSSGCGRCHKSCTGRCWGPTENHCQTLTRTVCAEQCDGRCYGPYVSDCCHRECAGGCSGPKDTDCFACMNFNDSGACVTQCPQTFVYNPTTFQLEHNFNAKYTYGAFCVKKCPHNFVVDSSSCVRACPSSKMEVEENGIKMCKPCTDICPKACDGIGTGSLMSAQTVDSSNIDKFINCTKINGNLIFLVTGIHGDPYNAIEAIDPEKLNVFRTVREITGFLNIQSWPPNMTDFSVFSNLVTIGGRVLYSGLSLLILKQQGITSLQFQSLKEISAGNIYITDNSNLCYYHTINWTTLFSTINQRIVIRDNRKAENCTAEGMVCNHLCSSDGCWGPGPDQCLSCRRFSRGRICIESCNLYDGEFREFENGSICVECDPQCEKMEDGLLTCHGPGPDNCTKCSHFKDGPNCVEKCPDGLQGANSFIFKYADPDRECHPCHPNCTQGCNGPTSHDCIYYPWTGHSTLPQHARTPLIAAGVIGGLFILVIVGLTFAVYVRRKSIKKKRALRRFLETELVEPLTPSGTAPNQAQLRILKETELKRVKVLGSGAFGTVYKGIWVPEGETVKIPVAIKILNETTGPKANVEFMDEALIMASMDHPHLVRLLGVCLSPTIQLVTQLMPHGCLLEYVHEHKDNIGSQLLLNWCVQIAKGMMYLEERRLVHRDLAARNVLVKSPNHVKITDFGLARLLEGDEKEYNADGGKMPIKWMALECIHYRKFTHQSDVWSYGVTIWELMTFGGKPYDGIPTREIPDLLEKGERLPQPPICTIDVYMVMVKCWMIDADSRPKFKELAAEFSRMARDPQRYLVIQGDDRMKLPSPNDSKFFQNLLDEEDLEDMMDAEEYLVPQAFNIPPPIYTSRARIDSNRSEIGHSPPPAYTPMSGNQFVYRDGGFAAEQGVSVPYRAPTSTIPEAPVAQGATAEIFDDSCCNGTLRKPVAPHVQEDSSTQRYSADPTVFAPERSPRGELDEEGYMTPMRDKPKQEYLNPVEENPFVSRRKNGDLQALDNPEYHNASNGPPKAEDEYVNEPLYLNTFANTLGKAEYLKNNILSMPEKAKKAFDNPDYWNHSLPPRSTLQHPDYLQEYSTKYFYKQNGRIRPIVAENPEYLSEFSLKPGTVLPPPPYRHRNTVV
# [25] = molecular target: [Pyruvate dehydrogenase (acetyl-transferring)] kinase isozyme 4, mitochondrial (Homo sapiens, UniProt Q16654); assay: Inhibition of PDHK4
# [Pyruvate dehydrogenase (acetyl-transferring)] kinase isozyme 4, mitochondrial, sequence (Q16654 whole entry): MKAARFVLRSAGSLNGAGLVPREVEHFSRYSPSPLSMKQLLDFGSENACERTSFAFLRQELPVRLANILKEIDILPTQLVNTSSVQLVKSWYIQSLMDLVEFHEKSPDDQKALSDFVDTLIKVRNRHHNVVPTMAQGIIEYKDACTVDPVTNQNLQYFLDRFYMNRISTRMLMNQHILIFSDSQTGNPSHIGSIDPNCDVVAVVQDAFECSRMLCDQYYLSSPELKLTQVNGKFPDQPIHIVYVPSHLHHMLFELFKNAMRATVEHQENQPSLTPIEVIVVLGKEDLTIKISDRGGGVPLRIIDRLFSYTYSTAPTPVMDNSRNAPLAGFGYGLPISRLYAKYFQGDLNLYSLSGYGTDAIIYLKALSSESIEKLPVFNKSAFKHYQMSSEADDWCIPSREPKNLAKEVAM
# Angiopoietin-1 receptor = Angiopoietin-1 receptor (Homo sapiens, UniProt Q02763); assay: Inhibition of TIE2
# [26] = molecular target: Vascular endothelial growth factor receptor 2 (Homo sapiens, UniProt P35968); assay: Inhibition of VEGFR2
# Vascular endothelial growth factor receptor 2, sequence (P35968 whole entry): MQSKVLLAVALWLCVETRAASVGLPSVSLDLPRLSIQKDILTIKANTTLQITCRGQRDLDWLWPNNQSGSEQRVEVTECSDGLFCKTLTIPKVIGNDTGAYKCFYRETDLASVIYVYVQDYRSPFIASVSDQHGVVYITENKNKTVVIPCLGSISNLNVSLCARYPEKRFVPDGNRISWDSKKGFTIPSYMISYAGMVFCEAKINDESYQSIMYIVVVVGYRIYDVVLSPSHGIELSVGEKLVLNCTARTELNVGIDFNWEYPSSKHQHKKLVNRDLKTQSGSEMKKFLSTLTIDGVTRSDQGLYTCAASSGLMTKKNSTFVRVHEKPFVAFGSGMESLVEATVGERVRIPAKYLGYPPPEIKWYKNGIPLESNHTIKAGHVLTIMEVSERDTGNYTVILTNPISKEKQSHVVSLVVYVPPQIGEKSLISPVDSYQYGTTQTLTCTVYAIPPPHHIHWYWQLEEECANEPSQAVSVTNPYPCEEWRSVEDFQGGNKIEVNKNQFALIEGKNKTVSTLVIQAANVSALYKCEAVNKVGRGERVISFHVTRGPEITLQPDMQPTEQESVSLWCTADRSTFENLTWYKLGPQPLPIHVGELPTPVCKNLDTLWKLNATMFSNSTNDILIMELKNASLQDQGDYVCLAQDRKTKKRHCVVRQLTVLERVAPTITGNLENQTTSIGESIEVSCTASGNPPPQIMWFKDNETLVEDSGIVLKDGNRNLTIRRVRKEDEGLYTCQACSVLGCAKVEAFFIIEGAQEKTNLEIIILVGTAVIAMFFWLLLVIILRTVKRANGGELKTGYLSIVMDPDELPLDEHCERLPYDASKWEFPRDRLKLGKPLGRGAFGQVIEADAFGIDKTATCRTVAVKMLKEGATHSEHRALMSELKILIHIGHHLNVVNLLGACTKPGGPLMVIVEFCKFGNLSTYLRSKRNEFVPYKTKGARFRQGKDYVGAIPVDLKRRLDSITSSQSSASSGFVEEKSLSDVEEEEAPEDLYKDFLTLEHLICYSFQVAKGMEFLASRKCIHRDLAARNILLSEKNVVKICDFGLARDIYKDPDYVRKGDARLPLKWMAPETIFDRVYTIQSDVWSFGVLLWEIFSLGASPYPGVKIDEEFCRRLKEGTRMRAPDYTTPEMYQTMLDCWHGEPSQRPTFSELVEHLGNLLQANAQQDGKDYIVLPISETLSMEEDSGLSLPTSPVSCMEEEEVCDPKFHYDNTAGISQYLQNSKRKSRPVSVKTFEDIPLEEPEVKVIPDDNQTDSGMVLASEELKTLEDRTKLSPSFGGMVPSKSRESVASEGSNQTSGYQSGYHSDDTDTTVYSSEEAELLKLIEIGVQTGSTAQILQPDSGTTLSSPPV
# Mitogen-activated protein kinase 14, sequence (Q16539 whole entry, the tested form may be a part): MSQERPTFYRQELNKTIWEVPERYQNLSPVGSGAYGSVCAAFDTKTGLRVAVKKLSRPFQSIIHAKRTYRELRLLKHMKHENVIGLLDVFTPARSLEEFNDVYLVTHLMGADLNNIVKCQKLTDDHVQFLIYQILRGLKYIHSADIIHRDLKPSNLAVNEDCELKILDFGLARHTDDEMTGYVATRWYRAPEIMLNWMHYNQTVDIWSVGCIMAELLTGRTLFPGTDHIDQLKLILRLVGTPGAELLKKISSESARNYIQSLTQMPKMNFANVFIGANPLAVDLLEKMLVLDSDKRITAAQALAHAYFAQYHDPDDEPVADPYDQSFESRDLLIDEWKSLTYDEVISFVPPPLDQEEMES
smiles,measurement,setting,value
Cc1cccn2nc(-c3ccc(F)cc3)c(-c3ccncc3)c12,IC50,[1],280 nM
Cc1ccc2c(-c3ccncc3)c(-c3ccc(F)cc3)nn2c1,IC50,[1],150 nM
same,metabolised at 0.5 h,[2],99%
same,metabolised at 0.5 h,[3],81%
Cc1cccc2c(-c3ccncc3)c(-c3ccc(F)cc3)nn12,IC50,[1],150 nM
same,metabolised at 0.5 h,[2],43%
same,metabolised at 0.5 h,[3],93%
Fc1ccc(-c2nn3cc(C(F)(F)F)ccc3c2-c2ccncc2)cc1,IC50,[1],200 nM
same,metabolised at 0.5 h,[2],0%
same,metabolised at 0.5 h,[3],0%
same,clearance,[4],34 mL/min/kg
same,Vd,[5],5.4 L/kg
same,half-life,[6],150 min
same,AUC,[7],500 ng·h/mL
same,bioavailability,[8],84%
N#Cc1ccc2c(-c3ccncc3)c(-c3ccc(F)cc3)nn2c1,IC50,[1],140 nM
Fc1ccc(-c2nn3c(OC4CCCC4)cccc3c2-c2ccncc2)cc1,IC50,[1],170 nM
same,metabolised at 0.5 h,[2],8%
same,metabolised at 0.5 h,[3],18%
Fc1ccc(-c2nn3cc(Cl)ccc3c2-c2ccncc2)cc1,IC50,[1],150 nM
Fc1ccc(-c2nn3cccc(F)c3c2-c2ccncc2)cc1,IC50,[1],240 nM
same,metabolised at 0.5 h,[2],21%
same,metabolised at 0.5 h,[3],39%
Fc1ccc(-c2nn3c(OCC(F)(F)F)cccc3c2-c2ccncc2)cc1,IC50,[1],70 nM
same,metabolised at 0.5 h,[2],0%
same,metabolised at 0.5 h,[3],0%
same,clearance,[4],40 mL/min/kg
same,Vd,[5],5.4 L/kg
same,half-life,[6],126 min
same,AUC,[7],500 ng·h/mL
same,bioavailability,[8],72%
same,clearance,[9],17 mL/min/kg
same,Vd,[10],8.2 L/kg
same,half-life,[11],390 min
same,AUC,[12],1500 ng·h/mL
same,bioavailability,[13],32%
Fc1ccc(-c2nn3cc(F)ccc3c2-c2ccncc2)cc1,IC50,[1],160 nM
same,metabolised at 0.5 h,[2],1%
same,metabolised at 0.5 h,[3],23%
Fc1ccc(-c2nn3c(Cl)cccc3c2-c2ccncc2)cc1,IC50,[1],150 nM
same,metabolised at 0.5 h,[2],37%
same,metabolised at 0.5 h,[3],84%
CCOc1cccc2c(-c3ccncc3)c(-c3ccc(F)cc3)nn12,IC50,[1],50 nM
Cc1ccn2nc(-c3ccc(F)cc3)c(-c3ccncc3)c2c1,IC50,[1],160 nM
same,metabolised at 0.5 h,[2],60%
same,clearance,[4],83 mL/min/kg
same,Vd,[5],2 L/kg
same,half-life,[6],72 min
same,AUC,[7],200 ng·h/mL
Fc1ccc(-c2nn3ccccc3c2-c2ccncc2)cc1 [GW434756X],inhibition in vivo at 30 mg/kg,Mus musculus,65%
same,IC50,PBMC,300 nM
same,IC50,[1],120 nM
same,metabolised at 0.5 h,[2],27%
same,metabolised at 0.5 h,[3],81%
same,clearance,[14],49 mL/min/kg
same,Vd,[15],3.2 L/kg
same,half-life,[16],72 min
same,AUC,[17],1700 ng·h/mL
same,bioavailability,[18],50%
same,clearance,[9],34 mL/min/kg
same,Vd,[10],3.8 L/kg
same,half-life,[11],114 min
same,AUC,[12],500 ng·h/mL
same,bioavailability,[13],18%
same,IC50,[19],2200 nM
same,IC50,[20],> 10 µM
same,IC50,[21],> 10 µM
same,IC50,[22],> 10 µM
same,IC50,[23],> 10 µM
same,IC50,[24],> 10 µM
same,IC50,[25],> 10 µM
same,IC50,Angiopoietin-1 receptor,> 10 µM
same,IC50,[26],> 10 µM
